The experiment addresses T1, NH(3)-dependent NAD(+) synthetase (Bacillus subtilis (strain 168), UniProt P08164).
T1 sequence (P08164 whole entry): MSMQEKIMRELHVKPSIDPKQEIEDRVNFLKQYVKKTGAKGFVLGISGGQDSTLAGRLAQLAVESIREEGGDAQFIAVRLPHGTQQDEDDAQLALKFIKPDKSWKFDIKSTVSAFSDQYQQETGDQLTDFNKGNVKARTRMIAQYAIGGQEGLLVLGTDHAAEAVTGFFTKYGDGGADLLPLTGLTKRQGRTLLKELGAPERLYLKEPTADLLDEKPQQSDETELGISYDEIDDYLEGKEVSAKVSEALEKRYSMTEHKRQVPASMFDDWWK
Put plainly: Inhibitory activity against Bacillus subtilis NAD synthetase. In short, it runs like this: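 Purified recombinant B. subtilis NAD synthetase, 2.0 µg/mL. Coupled assay: the NAD formed is converted to NADH by yeast alcohol dehydrogenase (40 µg/mL) with 1% EtOH. Buffer is 58.5 mM HEPES pH 8.5 with NH4Cl, KCl, MgCl2, 0.1 mM NaAD, 0.2 mM ATP, 0.3% BOG and 2.5% DMSO. ATP starts the reaction, which runs 10 min and is stopped with guanidine·HCl. Read A340 and fluorescence 460 nm minus pre-ATP background. IC50 from % inhibition at six concentrations.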

The source of these data is BindingDB's records for doi:10.1021/jm030003x (University of Alabama At Birmingham, 2003).

For `CN[C@@H]1[C@@H](O)[C@@H](O[C@@H]2[C@@H](O)[C@H](O[C@H]3O[C@H]([C@@H](C)NC)CC[C@H]3N)[C@@H](N)C[C@H]2N)OC[C@]1(C)O` [GENTAMICIN], the IC50 was above 1000 nM.
